From ChEMBL document CHEMBL1150415 (J Med Chem, 2008) come the findings set out here.

Data set [1] in a line: Inhibition of cytosolic phospholipase A2alpha by GLU micelle assay. The method in brief:
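Micellar assay with 7-hydroxycoumarinyl-γ-linolenate (GLU) substrate, presenting inhibitor and substrate to the enzyme in high-lipid micelles. Each run gives the mean of duplicate assays, and values come from at least two runs.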

The test system of another data set is Blood. The experiment in a line: Inhibition of TXB2 production in Sprague-Dawley rat whole blood. It is filed as functional, tissue-based. The method in brief: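 Rat whole blood stimulated with calcium ionophore A23187 at 5 µM, with thromboxane B2 measured. Each run gives the mean of triplicate assays, and values come from at least two runs.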
Data set [2] can be described thus: Plasma clearance in Sprague-Dawley rat at 2 mg/kg, iv. It is filed as ADME, organism-based. Further details: dose 2 mg/kg, route intravenous.

As for `O=C(O)CCc1ccc(OCCc2c(CCNS(=O)(=O)Cc3ccccc3)n(C(c3ccccc3)c3ccccc3)c3ccc(Cl)cc23)cc1`, the IC50 in data set [1] was determined as 190 nM; with Blood, 70 nM.

In the case of `N#Cc1ccc(CS(=O)(=O)NCCc2c(CCOc3ccc(C(=O)O)cc3)c3cc(Cl)ccc3n2C(c2ccccc2)c2ccccc2)cc1`, the IC50 in data set [1] was determined as 260 nM; in the data set with Blood, 150 nM.

As for `O=C(O)c1ccc(OCCc2c(CCNS(=O)(=O)Cc3ccccc3Cl)n(C(c3ccccc3)c3ccccc3)c3ccc(Cl)cc23)cc1`, the IC50 (in data set [1]; in the data set with Blood) was 50 nM in each case.

As for `O=C(O)c1ccc(OCCc2c(CCNS(=O)(=O)Cc3cccnc3)n(C(c3ccccc3)c3ccccc3)c3ccc(Cl)cc23)cc1`, the results for the IC50 (in data set [1]; with Blood) were 220 nM and 360 nM, respectively.

Turning to `O=C(O)c1ccc(S(=O)(=O)CCc2c(CCNS(=O)(=O)Cc3ccccc3)n(C(c3ccccc3)c3ccccc3)c3ccc(Cl)cc23)cc1`, the IC50 in data set [1] amounted to 20 nM; in the data set on Blood, 80 nM. The same compound showed a clearance in data set [2] of 54 mL/min/kg.

For `O=C(O)c1ccc(S(=O)(=O)CCc2c(CCNS(=O)(=O)Cc3ccc(Cl)c(Cl)c3)n(C(c3ccccc3)c3ccccc3)c3ccc(Cl)cc23)cc1`, the IC50 is 20 nM in data set [1] and 150 nM with Blood. The compound also displayed a clearance in data set [2] of 19 mL/min/kg.

Turning to `O=C(O)c1ccc(Cc2c(CCNS(=O)(=O)Cc3ccccc3)n(C(c3ccccc3)c3ccccc3)c3ccc(Cl)cc23)cc1`, the IC50 in data set [1] is 33000 nM; in the data set with Blood it was greater than 10000 nM.

As for `Cc1ccccc1CS(=O)(=O)NCCc1c(CCOc2ccc(C(=O)O)cc2)c2cc(Cl)ccc2n1C(c1ccccc1)c1ccccc1`, the IC50 stood at 60 nM in data set [1] and 30 nM in the data set on Blood.

`N#Cc1ccccc1CS(=O)(=O)NCCc1c(CCOc2ccc(C(=O)O)cc2)c2cc(Cl)ccc2n1C(c1ccccc1)c1ccccc1`: the IC50 in data set [1] amounted to 60 nM; with Blood it was 70 nM.

As for `O=C(O)c1ccc(S(=O)(=O)CCc2c(CCNS(=O)(=O)Cc3c(F)cccc3F)n(C(c3ccccc3)c3ccccc3)c3ccc(Cl)cc23)cc1`, the IC50 in data set [1] is 20 nM; in the data set on Blood, 150 nM. In addition, the clearance in data set [2] came out at 186 mL/min/kg.

Regarding `O=C(O)c1ccc(OCCc2c(CCNS(=O)(=O)Cc3ccccn3)n(C(c3ccccc3)c3ccccc3)c3ccc(Cl)cc23)cc1`, the values for the half-inhibitory concentration (IC50) (in data set [1]; with Blood) were 400 nM and 350 nM, respectively.

Turning to `O=C(O)c1ccc(OCCc2c(CCNS(=O)(=O)Cc3c(F)cccc3F)n(C(c3ccccc3)c3ccccc3)c3ccc(Cl)cc23)cc1`, the IC50 in data set [1] was 180 nM; with Blood it was 80 nM. In data set [2], this compound registered a clearance of 32 mL/min/kg.

Turning to `O=C(O)c1ccc(CCCc2c(CCNS(=O)(=O)Cc3ccccc3Cl)n(C(c3ccccc3)c3ccccc3)c3ccc(Cl)cc23)cc1`, the IC50 in data set [1] was found to be 20 nM; with Blood, 30 nM. This compound returned a clearance in data set [2] of 7 mL/min/kg.

Take `O=C(O)c1ccc(OCCc2c(CCNS(=O)(=O)Cc3ccccc3[N+](=O)[O-])n(C(c3ccccc3)c3ccccc3)c3ccc(Cl)cc23)cc1`: the IC50 in data set [1] turned out to be 85 nM; with Blood, 30 nM.

Take `N#Cc1cccc(CS(=O)(=O)NCCc2c(CCOc3ccc(C(=O)O)cc3)c3cc(Cl)ccc3n2C(c2ccccc2)c2ccccc2)c1`: the IC50 is 300 nM in data set [1] and 160 nM with Blood.

In the case of `O=C(O)c1ccc(OCCc2c(CCNS(=O)(=O)Cc3ccc([N+](=O)[O-])cc3)n(C(c3ccccc3)c3ccccc3)c3ccc(Cl)cc23)cc1`, the IC50 in data set [1] amounted to 160 nM; with Blood, 90 nM.

For `O=C(O)c1ccc(S(=O)(=O)CCc2c(CCNS(=O)(=O)Cc3ccccc3Cl)n(C(c3ccccc3)c3ccccc3)c3ccc(Cl)cc23)cc1`, the values for the IC50 (in data set [1]; in the data set on Blood) were 10 nM and 60 nM, respectively.

Turning to `O=C(O)c1ccc(OCCc2c(CCNS(=O)(=O)Cc3ccccc3)n(C(c3ccccc3)c3ccccc3)c3ccc(Cl)cc23)cc1`, the IC50 in data set [1] stood at 110 nM.

With `O=C(O)c1ccc(OCCc2c(CCNS(=O)(=O)Cc3cccc([N+](=O)[O-])c3)n(C(c3ccccc3)c3ccccc3)c3ccc(Cl)cc23)cc1`, the IC50 in data set [1] was 110 nM; with Blood it was 70 nM.

With `O=C(O)c1ccc(OCCc2c(CCNS(=O)(=O)Cc3ccc4ccccc4c3)n(C(c3ccccc3)c3ccccc3)c3ccc(Cl)cc23)cc1`, the figures for the IC50 (in data set [1]; with Blood) were 230 nM and 140 nM, respectively.

As to `O=C(O)CCc1ccc(S(=O)(=O)CCc2c(CCNS(=O)(=O)Cc3c(F)cccc3F)n(C(c3ccccc3)c3ccccc3)c3ccc(Cl)cc23)cc1`, the IC50 in data set [1] came to 70 nM; with Blood, 20 nM.

In the case of `O=C(O)CCc1ccc(S(=O)(=O)CCc2c(CCNS(=O)(=O)Cc3ccc(Cl)c(Cl)c3)n(C(c3ccccc3)c3ccccc3)c3ccc(Cl)cc23)cc1`, the IC50 (in data set [1]; with Blood) was 40 nM throughout. The clearance in data set [2] came out at 10 mL/min/kg.

Take `Cc1ccccc1CS(=O)(=O)NCCc1c(CCCc2ccc(C(=O)O)cc2)c2cc(Cl)ccc2n1C(c1ccccc1)c1ccccc1`: the figures for the IC50 (in data set [1]; with Blood) were 30 nM and 20 nM, respectively. The same compound yielded a clearance in data set [2] of 6 mL/min/kg.

Regarding `O=C(O)CCc1ccc(S(=O)(=O)CCc2c(CCNS(=O)(=O)Cc3ccccc3Cl)n(C(c3ccccc3)c3ccccc3)c3ccc(Cl)cc23)cc1`, the values for the IC50 (in data set [1]; with Blood) were 10 nM and 20 nM, respectively. The same compound showed a clearance in data set [2] of 63 mL/min/kg.

With `O=C(O)CCc1ccc(S(=O)(=O)CCc2c(CCNS(=O)(=O)Cc3ccccc3)n(C(c3ccccc3)c3ccccc3)c3ccc(Cl)cc23)cc1`, the IC50 is 30 nM in data set [1] and 20 nM with Blood. In data set [2], the clearance was determined as 150 mL/min/kg.

For the compound `CN(CCc1c(CCNS(=O)(=O)Cc2ccccc2)n(C(c2ccccc2)c2ccccc2)c2ccc(Cl)cc12)c1ccc(C(=O)O)cc1`, the IC50 in data set [1] amounted to 4300 nM; in the data set with Blood it was 1800 nM.

As for `Cc1cccc(C)c1CS(=O)(=O)NCCc1c(CCS(=O)(=O)c2ccc(C(=O)O)cc2)c2cc(Cl)ccc2n1C(c1ccccc1)c1ccccc1`, the IC50 in data set [1] came to 4 nM; in the data set with Blood, 70 nM. Also, in data set [2], the clearance worked out at 25 mL/min/kg.

Regarding `O=C(O)c1ccc(NCCc2c(CCNS(=O)(=O)Cc3ccccc3)n(C(c3ccccc3)c3ccccc3)c3ccc(Cl)cc23)cc1`, the IC50 came out at 680 nM in data set [1] and 400 nM in the data set with Blood.

In the case of `O=C(O)c1ccc(CCCc2c(CCNS(=O)(=O)Cc3c(F)cccc3F)n(C(c3ccccc3)c3ccccc3)c3ccc(Cl)cc23)cc1`, the IC50 is 60 nM in data set [1] and 360 nM in the data set on Blood.

Turning to `O=C(O)COc1ccc(Cc2c(CCNS(=O)(=O)Cc3ccccc3)n(C(c3ccccc3)c3ccccc3)c3ccc(Cl)cc23)cc1`, the figures for the IC50 (in data set [1]; in the data set on Blood) were 7000 nM and greater than 10000 nM, respectively.

On to `O=C(O)Cc1nc(CCCc2c(CCNS(=O)(=O)Cc3ccccc3)n(C(c3ccccc3)c3ccccc3)c3ccc(Cl)cc23)no1`, for which, in data set [1], the concentration for half-maximal inhibition (IC50) is greater than 20000 nM.

On to `O=C(O)c1ccc(OCCc2c(CCNS(=O)(=O)Cc3ccncc3)n(C(c3ccccc3)c3ccccc3)c3ccc(Cl)cc23)cc1`, for which the IC50 was 180 nM in data set [1] and 340 nM with Blood.

Turning to `O=C(O)c1ccc(CCCc2c(CCNS(=O)(=O)Cc3ccccc3)n(C(c3ccccc3)c3ccccc3)c3ccc(Cl)cc23)cc1`, the IC50 (in data set [1]; in the data set with Blood) was 70 nM throughout.

With `O=C(O)CCc1ccc(Cc2c(CCNS(=O)(=O)Cc3ccccc3)n(C(c3ccccc3)c3ccccc3)c3ccc(Cl)cc23)cc1`, the half-inhibitory concentration (IC50) in data set [1] turned out to be 2000 nM; in the data set with Blood, 900 nM.
